Assay results taken from ChEMBL document CHEMBL1132700, “Design, synthesis, structure-activity relationships, and biological characterization of novel arylalkoxyphenylalkylamine sigma ligands as potential antipsychotic drugs” (J Med Chem, 1999).

Key:
D(2) dopamine receptor = D(2) dopamine receptor (Rattus norvegicus, UniProt P61169); test: Inhibitory concentration against radioligand [3H](-)-sulpiride binding to Dopamine receptor D2 in rat
Procedure, shortened: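 Striatal membranes from male Wistar rats (200–250 g), homogenized in 50 mM Tris/HCl pH 7.7, washed by repeated 50000g spins. Filtration on PEI-soaked glass-fiber filters, then scintillation counting. IC50 by nonlinear curve fitting, duplicate determinations.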

[1] = target: Sigma non-opioid intracellular receptor 1 (Rattus norvegicus, UniProt Q9R0C9); test: Inhibitory concentration against radioligand [3H]3-PPP binding to Sigma opioid receptor type 1 in rat brain membrane; assay type: cell membranes
Procedure, shortened: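 Rat whole-brain membranes from male Wistar rats (200–250 g), homogenized in 50 mM Tris/HCl pH 7.7, washed by repeated 50000g spins. Incubated with 2 nM [3H]-(+)-3-PPP and at least five concentrations of unlabeled drug. Filtered on polyethylenimine-soaked glass-fiber filters and counted by scintillation. IC50 from nonlinear curve fitting of competition data, duplicate determinations.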

Sigma non-opioid intracellular receptor 1, sequence (Q9R0C9 whole entry): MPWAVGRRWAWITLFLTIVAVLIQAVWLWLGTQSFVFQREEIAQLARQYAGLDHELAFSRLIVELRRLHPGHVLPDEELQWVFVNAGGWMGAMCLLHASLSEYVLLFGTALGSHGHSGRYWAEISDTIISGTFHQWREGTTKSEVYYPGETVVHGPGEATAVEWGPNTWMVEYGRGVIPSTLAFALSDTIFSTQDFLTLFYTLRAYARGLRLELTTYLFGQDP
D(2) dopamine receptor, sequence (P61169 whole entry): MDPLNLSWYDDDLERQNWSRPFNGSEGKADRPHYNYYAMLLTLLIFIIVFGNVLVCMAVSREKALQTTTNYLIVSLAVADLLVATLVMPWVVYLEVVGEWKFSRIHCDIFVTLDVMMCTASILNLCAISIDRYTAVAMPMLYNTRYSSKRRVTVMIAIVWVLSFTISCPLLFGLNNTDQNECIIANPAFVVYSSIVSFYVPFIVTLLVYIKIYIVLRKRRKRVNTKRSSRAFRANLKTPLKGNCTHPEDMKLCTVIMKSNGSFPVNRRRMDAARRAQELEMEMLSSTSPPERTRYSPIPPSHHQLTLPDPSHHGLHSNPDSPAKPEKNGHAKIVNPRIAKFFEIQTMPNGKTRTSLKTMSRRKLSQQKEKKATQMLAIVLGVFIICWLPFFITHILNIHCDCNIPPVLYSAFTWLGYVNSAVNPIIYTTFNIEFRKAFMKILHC

`CCCN(CCC)CCc1ccc(OC)cc1OCCc1ccccc1` was tested, and the IC50 (D(2) dopamine receptor) was greater than 1000 nM.

`CCCN(CCC)CCc1cc(Cl)ccc1OCCCc1ccccc1` gave an IC50 (D(2) dopamine receptor) of 876 nM and an IC50 [1] of 56 nM.

Molecule `CCCN(CCC)CCc1ccc(OC)c(OCCc2ccc(F)cc2)c1` has an IC50 (D(2) dopamine receptor) greater than 1000 nM and an IC50 [1] of 1 nM.

Molecule `CCCN(CCC)CCc1ccc(OC)c(OCCc2ccc(OC)c(OC)c2)c1` has an IC50 [1] of 67 nM.

`CCCN(CCC)CCc1ccc(OCCc2ccccc2)c(OC)c1` showed an IC50 (D(2) dopamine receptor) greater than 1000 nM and an IC50 [1] of 12 nM.

`CCCN(CCc1ccc(OC)c(OCCc2ccccc2)c1)CCC(C)C` gave an IC50 (D(2) dopamine receptor) of 680 nM and an IC50 [1] of 2.9 nM.

Molecule `CCCN(CCC)CCc1cc(F)ccc1OCCc1ccccc1` has an IC50 (D(2) dopamine receptor) greater than 1000 nM and an IC50 [1] of 13 nM.

With `Clc1ccc(OCCc2ccccc2)c(CCN2CCN(c3ncccn3)CC2)c1` the IC50 (D(2) dopamine receptor) was 143 nM and the IC50 [1] was greater than 1000 nM.

Work on `COc1ccc(CCN2CCN(c3ccccn3)CC2)cc1OCCc1ccccc1` yielded an IC50 (D(2) dopamine receptor) of 295 nM and an IC50 [1] of 112 nM.

With `CCCN(CCC)CCc1ccccc1OCCc1ccccc1` the IC50 (D(2) dopamine receptor) was 436 nM and the IC50 [1] was 15 nM.

`Clc1ccc(OCCc2ccccc2)c(CCN2CCCC2)c1` gave an IC50 (D(2) dopamine receptor) of 69 nM and an IC50 [1] of 36 nM.

`Clc1ccc(OCCc2ccccc2)c(CCCN2CCN(c3ccccn3)CC2)c1` gave an IC50 (D(2) dopamine receptor) of 93 nM and an IC50 [1] of 118 nM.

`CN1CCc2cccc3c2[C@H]1Cc1ccc(O)c(O)c1-3` [APOMORPHINE] gave an IC50 [1] greater than 1000 nM.

`CCCN(CCC)CCc1ccc(OCCc2ccccc2)c(O)c1` gave an IC50 (D(2) dopamine receptor) greater than 1000 nM and an IC50 [1] of 25 nM.

Molecule `CCCN(CCC)CCc1cc(Br)cc(Br)c1OCCc1ccccc1` has an IC50 (D(2) dopamine receptor) greater than 1000 nM and an IC50 [1] of 774 nM.

`CCCN(CCC)CCc1ccc(Cl)cc1OCCc1ccccc1` was tested, and the IC50 (D(2) dopamine receptor) was greater than 1000 nM.

Molecule `CCCN(CCC)CCc1cc(Cl)ccc1OCc1ccccc1` has an IC50 (D(2) dopamine receptor) of 337 nM and an IC50 [1] of 118 nM.

Molecule `CCCN(CCC)CCc1cc(Br)ccc1OCCCc1ccccc1` has an IC50 (D(2) dopamine receptor) of 685 nM and an IC50 [1] of 44 nM.

With `CCCN(CCC)CCc1cccc(OC)c1OCCCc1ccccc1` the IC50 (D(2) dopamine receptor) was greater than 1000 nM and the IC50 [1] was 1.7 nM.

Work on `Clc1ccc(OCCc2ccccc2)c(CCN2CCOCC2)c1` yielded an IC50 (D(2) dopamine receptor) of 163 nM and an IC50 [1] of 308 nM.

Work on `Cc1cccc(N2CCN(CCCc3cc(Cl)ccc3OCCc3ccccc3)CC2)n1` yielded an IC50 (D(2) dopamine receptor) of 293 nM and an IC50 [1] of 415 nM.

For `COc1cccc(CCN2CCN(c3ccccn3)CC2)c1OCCc1ccccc1`, the IC50 (D(2) dopamine receptor) was 137 nM and the IC50 [1] was greater than 1000 nM.

`COc1ccc(CCN)cc1OCCc1ccccc1` gave an IC50 (D(2) dopamine receptor) greater than 1000 nM.

For `COc1ccc(CCN2CCCC2)cc1OCCc1ccccc1`, the IC50 (D(2) dopamine receptor) was greater than 1000 nM.

For `CCCN(CCC)CCc1ccc(OC)c2c1-c1ccccc1CO2`, the IC50 (D(2) dopamine receptor) was greater than 1000 nM and the IC50 [1] was 990 nM.

`CCCN(CCC)CCc1ccc(OCCc2ccccc2)cc1OC` gave an IC50 (D(2) dopamine receptor) greater than 1000 nM.

`COc1cccc(CCN2CCOCC2)c1OCCc1ccccc1` showed an IC50 (D(2) dopamine receptor) greater than 1000 nM and an IC50 [1] of 373 nM.

`CCCN(CCC)CCc1cc(Cl)cc(Cl)c1OCCc1ccccc1` showed an IC50 (D(2) dopamine receptor) greater than 1000 nM and an IC50 [1] of 281 nM.

For `CCCN(CCC)CCc1ccc(O)c(OCCc2ccccc2)c1`, the IC50 (D(2) dopamine receptor) was greater than 1000 nM.

In the case of `CCCN(CCC)CCc1ccc(OC)c(OCc2ccccc2)c1.O=C(O)C(=O)O`, the IC50 (D(2) dopamine receptor) is reported as greater than 1000 nM and the IC50 [1] is reported as 28 nM.

For `COc1cccc(CCN2CCN(c3ccccc3)CC2)c1OCCc1ccccc1`, the IC50 (D(2) dopamine receptor) was 66 nM and the IC50 [1] was 328 nM.

In the case of `CCCN(CCC)CCc1ccc(OC)c(OCCc2cccs2)c1`, the IC50 (D(2) dopamine receptor) is reported as greater than 1000 nM.

With `CCCNCCc1ccc(OC)c(OCCc2ccccc2)c1` the IC50 (D(2) dopamine receptor) was greater than 1000 nM.

Work on `CCCN(CCC)CCCCc1cc(Cl)ccc1OCCc1ccccc1` yielded an IC50 (D(2) dopamine receptor) greater than 1000 nM and an IC50 [1] of 26 nM.

Molecule `CCCN(CCCO)CCc1ccc(OC)c(OCCc2ccccc2)c1` has an IC50 (D(2) dopamine receptor) greater than 1000 nM and an IC50 [1] of 19 nM.

For `Clc1ccc(OCCc2ccccc2)c(CCN2CCN(c3ccccn3)CC2)c1`, the IC50 (D(2) dopamine receptor) was 51 nM and the IC50 [1] was greater than 1000 nM.

In the case of `COc1ccccc1N1CCN(CCc2cc(Cl)ccc2OCCc2ccccc2)CC1`, the IC50 (D(2) dopamine receptor) is reported as 88 nM and the IC50 [1] is reported as 640 nM.

Molecule `Clc1ccc(OCCc2ccccc2)c(CCCN2CCN(c3ccccc3)CC2)c1` has an IC50 (D(2) dopamine receptor) of 180 nM.

`CCCN(CCC)CCc1cccc(F)c1OCCc1ccccc1` showed an IC50 (D(2) dopamine receptor) greater than 1000 nM and an IC50 [1] of 22 nM.

`CCCN(CCC)CCc1ccc(OC)c(OCCCc2ccccc2)c1` showed an IC50 (D(2) dopamine receptor) greater than 1000 nM.

For `CCCN(CCC)CCc1ccc(OC)c(OCCc2cccc(Cl)c2)c1`, the IC50 (D(2) dopamine receptor) was greater than 1000 nM.

`COc1cccc(CCN2CCCC2)c1OCCc1ccccc1` showed an IC50 (D(2) dopamine receptor) greater than 1000 nM.
